Measurements reported in ChEMBL document CHEMBL1151922, “Structure-activity relationships of 3,5-disubstituted benzamides as glucokinase activators with potent in vivo efficacy” (Bioorg Med Chem, 2009).
Values belong to the molecule of their own block, whether it stands above or below them. Activity calls are given as the source filed them. No cut-off for these calls is given here.

Tests used:
[1] = Octanol-water distribution coefficient, log D at pH 7.4 by HPLC-MS analysis
Hexokinase-4 [2] = target: T1, Hexokinase-4 (Homo sapiens, UniProt P35557); assay: Activation of flag-tagged human recombinant liver glucokinase expressed in Escherichia coli by glucose-6-phosphate dehydrogenase coupled continuous spectrophotometric assay in presence of 10 mM glucose
T1 sequence (P35557 whole entry): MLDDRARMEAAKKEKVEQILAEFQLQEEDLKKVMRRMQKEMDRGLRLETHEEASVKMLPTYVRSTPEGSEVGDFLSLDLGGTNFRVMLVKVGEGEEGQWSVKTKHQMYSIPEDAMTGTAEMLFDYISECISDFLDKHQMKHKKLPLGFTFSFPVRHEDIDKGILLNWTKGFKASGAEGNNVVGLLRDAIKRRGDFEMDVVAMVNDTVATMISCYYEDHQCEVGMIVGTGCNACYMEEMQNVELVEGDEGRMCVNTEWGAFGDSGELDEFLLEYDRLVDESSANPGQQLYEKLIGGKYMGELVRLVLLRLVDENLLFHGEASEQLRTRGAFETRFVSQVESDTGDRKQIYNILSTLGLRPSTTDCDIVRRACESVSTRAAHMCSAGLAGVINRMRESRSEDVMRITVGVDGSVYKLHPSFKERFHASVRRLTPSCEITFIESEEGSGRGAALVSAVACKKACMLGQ

Hexokinase-4 [3] = target: T1, Hexokinase-4; assay: Activation of flag-tagged human recombinant liver glucokinase expressed in Escherichia coli by glucose-6-phosphate dehydrogenase coupled continuous spectrophotometric assay in presence of 2.5 mM glucose
[4] = AUC (0 to infinity) in Beagle dog at 0.3 mg/kg, iv; assay type: ADME, organism-based, Canis lupus familiaris; parameters: time infinity, dose 0.3 mg/kg, route intravenous; conditions: plasma
[5] = Plasma clearance in Sprague-Dawley rat at 1 mg/kg, iv; assay type: ADME, organism-based; parameters: dose 1 mg/kg, route intravenous
[6] = Oral bioavailability in Sprague-Dawley rat at 3 mg/kg; assay type: ADME, organism-based; conditions: in vivo
[7] = AUC (0 to infinity) in Sprague-Dawley rat at 3 mg/kg, po; assay type: ADME, organism-based; parameters: dose 3 mg/kg, route oral, time infinity; conditions: plasma
Mus musculus [8] = assay: Glucose lowering effect in KKAy mouse assessed as decrease in blood glucose level at 30 mg/kg, po; assay type: functional, organism-based; parameters: dose 30 mg/kg
Method in brief: (§1)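 Male KKAy mice aged nine weeks, fasted 4 h beforehand, given a single oral dose in 0.5% methylcellulose vehicle, with a vehicle-only control group. Blood glucose was read just before dosing and at 0.5, 1, 2 and 4 h afterwards.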

[9] = Volume of distribution at steady state in Beagle dog at 0.3 mg/kg, iv; assay type: ADME, organism-based, Canis lupus familiaris; parameters: dose 0.3 mg/kg, route intravenous; conditions: in vivo, read-out: Vdss
Mus musculus [10] = assay: Glucose lowering effect in high-fat diet mouse assessed as decrease in blood glucose AUC level at 10 mg/kg, po; assay type: functional, organism-based; parameters: dose 10 mg/kg
Method in brief: (§2)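 Male high-fat-diet mice aged forty-one weeks, fed freely, dosed orally in 0.5% methylcellulose vehicle against a vehicle-only group. Blood glucose was sampled just before dosing and at 1, 2, 4 and 6 h after.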

[11] = Volume of distribution at steady state in Sprague-Dawley rat at 1 mg/kg, iv; assay type: ADME, organism-based; parameters: dose 1 mg/kg, route intravenous; conditions: in vivo, read-out: Vdss
Mus musculus [12] = assay: Glucose lowering effect in high-fat diet mouse assessed as decrease in blood glucose level at 10 mg/kg, po; assay type: functional, organism-based; parameters: dose 10 mg/kg; method in brief: as §2
Mus musculus [13] = assay: Glucose lowering effect in normal-fed ICR mouse assessed as decrease in blood glucose AUC level at 3 mg/kg, po; assay type: functional, organism-based; parameters: dose 3 mg/kg
Method in brief: (§3)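 Male ICR mice aged ten to eleven weeks, fed ad libitum, given a single oral dose suspended in 0.5% methylcellulose; vehicle alone served as control. Blood glucose was measured immediately before dosing and at 0.5, 1, 1.5, 2, 3 and 4 h afterwards.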

[14] = AUC (0 to infinity) in Sprague-Dawley rat at 1 mg/kg, iv; assay type: ADME, organism-based; parameters: time infinity, dose 1 mg/kg, route intravenous; conditions: plasma
[15] = Cmax in Sprague-Dawley rat at 3 mg/kg, po; assay type: ADME, organism-based; parameters: dose 3 mg/kg, route oral; conditions: in vivo
[16] = Tmax in Sprague-Dawley rat at 3 mg/kg, po; assay type: ADME, organism-based; parameters: dose 3 mg/kg, route oral; conditions: in vivo
[17] = Oral bioavailability in Beagle dog at 1 mg/kg; assay type: ADME, organism-based, Canis lupus familiaris; conditions: in vivo
[18] = Half life in Sprague-Dawley rat at 1 mg/kg, iv; assay type: ADME, organism-based; parameters: dose 1 mg/kg, route intravenous; conditions: in vivo
Mus musculus [19] = assay: Glucose lowering effect in high-fat diet mouse assessed as decrease in blood glucose level at 3 mg/kg, po; assay type: functional, organism-based; parameters: dose 3 mg/kg; method in brief: as §2
Mus musculus [20] = assay: Glucose lowering effect in KKAy mouse assessed as decrease in blood glucose level at 10 mg/kg, po; assay type: functional, organism-based; parameters: dose 10 mg/kg; method in brief: as §1
[21] = AUC (0 to infinity) in Beagle dog at 1 mg/kg, po; assay type: ADME, organism-based, Canis lupus familiaris; parameters: dose 1 mg/kg, route oral, time infinity; conditions: plasma
Mus musculus [22] = assay: Glucose lowering effect in KKAy mouse assessed as decrease in blood glucose AUC level at 30 mg/kg, po; assay type: functional, organism-based; parameters: dose 30 mg/kg; method in brief: as §1
[23] = Cmax in Beagle dog at 1 mg/kg, po; assay type: ADME, organism-based, Canis lupus familiaris; parameters: dose 1 mg/kg, route oral; conditions: in vivo
Mus musculus [24] = assay: Glucose lowering effect in high-fat diet mouse assessed as decrease in blood glucose AUC level at 3 mg/kg, po; assay type: functional, organism-based; parameters: dose 3 mg/kg; method in brief: as §2
[25] = Half life in Beagle dog at 0.3 mg/kg, iv; assay type: ADME, organism-based, Canis lupus familiaris; parameters: dose 0.3 mg/kg, route intravenous; conditions: in vivo
[26] = Tmax in Beagle dog at 1 mg/kg, po; assay type: ADME, organism-based, Canis lupus familiaris; parameters: dose 1 mg/kg, route oral; conditions: in vivo
Mus musculus [27] = assay: Glucose lowering effect in KKAy mouse assessed as decrease in blood glucose AUC level at 10 mg/kg, po; assay type: functional, organism-based; parameters: dose 10 mg/kg; method in brief: as §1
Mus musculus [28] = assay: Glucose lowering effect in normal-fed ICR mouse assessed as decrease in blood glucose AUC level at 10 mg/kg, po; assay type: functional, organism-based; parameters: dose 10 mg/kg; method in brief: as §3
[29] = Plasma clearance in Beagle dog at 0.3 mg/kg, iv; assay type: ADME, organism-based, Canis lupus familiaris; parameters: dose 0.3 mg/kg, route intravenous

logD [1]: 4 | EC50 (Hexokinase-4 [2]): 70 nM | EC50 (Hexokinase-4 [3]): 190 nM
Structure (SMILES): COCC(C)Oc1cc(Oc2ccc(S(C)(=O)=O)cc2)cc(C(=O)Nc2nccs2)c1 (racemic)

Structure (SMILES): CS(=O)(=O)c1ccc(Oc2cc(OC3CCCC3)cc(C(=O)Nc3nccs3)c2)cc1
logD [1]: > 5 | EC50 (Hexokinase-4 [2]): 240 nM | EC50 (Hexokinase-4 [3]): 490 nM

logD [1]: > 5 | EC50 (Hexokinase-4 [2]): 60 nM | EC50 (Hexokinase-4 [3]): 170 nM
Structure (SMILES): CC(C)Oc1cc(Oc2ccc(S(C)(=O)=O)cc2)cc(C(=O)Nc2nccs2)c1

Structure (SMILES): CS(=O)(=O)c1ccc(Oc2cc(OC3CCOCC3)cc(C(=O)Nc3nccs3)c2)cc1
logD [1]: 4.1 | EC50 (Hexokinase-4 [2]): 120 nM | EC50 (Hexokinase-4 [3]): 460 nM

AUC(0-inf) [4]: 2.4 µM·h | clearance [5]: 3.9 mL/min/kg | bioavailability [6]: 33% | AUC(0-inf) [7]: 12 µM·h | Vd [9]: 1.56 L/kg | Vd [11]: 0.19 L/kg | AUC(0-inf) [14]: 10 µM·h | Cmax [15]: 3400 nM | Tmax [16]: 0.3 h | bioavailability [17]: 57% | half-life [18]: 1.3 h | AUC(0-inf) [21]: 4.6 µM·h | Cmax [23]: 800 nM | half-life [25]: 5.4 h | Tmax [26]: 1.2 h | clearance [29]: 4.6 mL/min/kg
Structure (SMILES): C[C@@H](CO)Oc1cc(Oc2ccc(S(C)(=O)=O)cc2)cc(C(=O)Nc2nccs2)c1
Activity (Mus musculus [8]): Active | Activity (Mus musculus [10]): Active | Activity (Mus musculus [12]): Active | Activity (Mus musculus [13]): Active | Activity (Mus musculus [19]): Active | Activity (Mus musculus [20]): Active | Activity (Mus musculus [22]): Active | Activity (Mus musculus [24]): Active | Activity (Mus musculus [27]): Active | Activity (Mus musculus [28]): Active

Structure (SMILES): CS(=O)(=O)c1ccc(Oc2cc(OC3CCOC3)cc(C(=O)Nc3nccs3)c2)cc1 (racemic)
logD [1]: 4.2

Structure (SMILES): CS(=O)(=O)c1ccc(Oc2cc(O[C@@H]3CCOC3)cc(C(=O)Nc3nccs3)c2)cc1
EC50 (Hexokinase-4 [2]): 300 nM | EC50 (Hexokinase-4 [3]): 1800 nM

Structure (SMILES): CS(=O)(=O)c1ccc(Oc2cc(O[C@@H]3CCC[C@H]3O)cc(C(=O)Nc3nccs3)c2)cc1
EC50 (Hexokinase-4 [2]): 1600 nM | EC50 (Hexokinase-4 [3]): 3700 nM

logD [1]: > 4 | EC50 (Hexokinase-4 [2]): 120 nM | EC50 (Hexokinase-4 [3]): 610 nM
Structure (SMILES): COCC(COC)Oc1cc(Oc2ccc(S(C)(=O)=O)cc2)cc(C(=O)Nc2nccs2)c1

Structure (SMILES): CCC(COC)Oc1cc(Oc2ccc(S(C)(=O)=O)cc2)cc(C(=O)Nc2nccs2)c1 (racemic)
logD [1]: > 5 | EC50 (Hexokinase-4 [2]): 60 nM | EC50 (Hexokinase-4 [3]): 190 nM

EC50 (Hexokinase-4 [2]): 4200 nM | EC50 (Hexokinase-4 [3]): 18000 nM
Structure (SMILES): CS(=O)(=O)c1ccc(Oc2cc(OC3CCNC3)cc(C(=O)Nc3nccs3)c2)cc1 (racemic)

Structure (SMILES): CS(=O)(=O)c1ccc(Oc2cc(O[C@H]3CCOC3)cc(C(=O)Nc3nccs3)c2)cc1
EC50 (Hexokinase-4 [2]): 50 nM | EC50 (Hexokinase-4 [3]): 190 nM

logD [1]: > 4 | EC50 (Hexokinase-4 [2]): 200 nM | EC50 (Hexokinase-4 [3]): 360 nM
Structure (SMILES): CC(C)C(CO)Oc1cc(Oc2ccc(S(C)(=O)=O)cc2)cc(C(=O)Nc2nccs2)c1 (racemic)

Structure (SMILES): CS(=O)(=O)c1ccc(Oc2cc(O[C@@H]3CCC[C@@H]3O)cc(C(=O)Nc3nccs3)c2)cc1
EC50 (Hexokinase-4 [2]): 1200 nM | EC50 (Hexokinase-4 [3]): 3400 nM
